Laboratory results: ChEMBL document CHEMBL5550111, “Design, synthesis and biological evaluation of aryloxy thiophosphoramidate triesters of anticancer nucleoside analogues” (Bioorg Med Chem, 2024)

Key:
BXPC-3 [1] = assay: Cytotoxicity against human BXPC-3 cells assessed as maximum inhibition of cell viability upto 198 uM incubated for 72 hrs by MTS assay relative to control; type: functional; details: up to 198 µM
In short: (§1)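 Cells seeded at 0.5 to 100 × 10^3 per well the day before drug addition, then exposed to compound for 72 h. MTS added afterwards, with a further 4 h at 37 °C, and absorbance read. Tested in duplicate at 9 serial 3.16-fold dilutions, top concentration 198 μM. MI% is the maximum inhibition of viability across the tested range.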

HT-29 [2] = assay: Cytotoxicity against human HT-29 cells assessed as maximum inhibition of cell viability upto 198 uM incubated for 72 hrs by MTS assay relative to control; type: functional; details: up to 198 µM; in short: as §1
COLO 205 [3] = assay: Cytotoxicity against human COLO 205 cells assessed as inhibition of cell viability incubated for 72 hrs by MTS assay; type: functional, cell-based; details: COLO 205, 72 h
In short: (§2)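 Cells seeded at 0.5 to 100 × 10^3 per well the day before treatment, then exposed for 72 h to 9 serial concentrations (3.16-fold dilutions, top 198 μM), in duplicate. MTS added for a final 4 h at 37 °C and absorbance read. IC50 is the concentration giving 50% loss of viability. MI% is the maximum inhibition over the tested range.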

RT112/84 [4] = assay: Cytotoxicity against human RT112/84 cells assessed as inhibition of cell viability incubated for 72 hrs by MTS assay; type: functional, cell-based; details: RT112/84, 72 h; in short: as §2
MIA PaCa-2 [5] = assay: Cytotoxicity against human MIA PaCa-2 cells assessed as inhibition of cell viability incubated for 72 hrs by MTS assay; type: functional, cell-based; details: MIA PaCa-2, 72 h; in short: as §2
OVCAR-3 [6] = assay: Cytotoxicity against human OVCAR-3 cells assessed as inhibition of cell viability incubated for 72 hrs by MTS assay; type: functional, cell-based; details: OVCAR-3, 72 h; in short: as §2
COLO 205 [7] = assay: Cytotoxicity against human COLO 205 cells assessed as maximum inhibition of cell viability upto 198 uM incubated for 72 hrs by MTS assay relative to control; type: functional; details: up to 198 µM; in short: as §1
OVCAR-3 [8] = assay: Cytotoxicity against human OVCAR-3 cells assessed as maximum inhibition of cell viability upto 198 uM incubated for 72 hrs by MTS assay relative to control; type: functional; details: up to 198 µM; in short: as §1
MDA-MB-231 [9] = assay: Cytotoxicity against human MDA-MB-231 cells assessed as maximum inhibition of cell viability upto 198 uM incubated for 72 hrs by MTS assay relative to control; type: functional; details: up to 198 µM; in short: as §1
HT-29 [10] = assay: Cytotoxicity against human HT-29 cells assessed as inhibition of cell viability incubated for 72 hrs by MTS assay; type: functional, cell-based; details: HT-29, 72 h; in short: as §2
SK-MES-1 [11] = assay: Cytotoxicity against human SK-MES-1 cells assessed as inhibition of cell viability incubated for 72 hrs by MTS assay; type: functional, cell-based; details: SK-MES-1, 72 h; in short: as §2
BXPC-3 [12] = assay: Cytotoxicity against human BXPC-3 cells assessed as inhibition of cell viability incubated for 72 hrs by MTS assay; type: functional, cell-based; details: BXPC-3, 72 h; in short: as §2
PANC-1 [13] = assay: Cytotoxicity against human PANC-1 cells assessed as inhibition of cell viability incubated for 72 hrs by MTS assay; type: functional, cell-based; details: PANC-1, 72 h; in short: as §2
RT112/84 [14] = assay: Cytotoxicity against human RT112/84 cells assessed as maximum inhibition of cell viability upto 198 uM incubated for 72 hrs by MTS assay relative to control; type: functional; details: up to 198 µM; in short: as §1
MDA-MB-231 [15] = assay: Cytotoxicity against human MDA-MB-231 cells assessed as inhibition of cell viability incubated for 72 hrs by MTS assay; type: functional, cell-based; details: MDA-MB-231, 72 h; in short: as §2
PC-3 [16] = assay: Cytotoxicity against human PC-3 cells assessed as inhibition of cell viability incubated for 72 hrs by MTS assay; type: functional, cell-based; details: PC-3, 72 h; in short: as §2
A2780 [17] = assay: Cytotoxicity against human A2780 cells assessed as maximum inhibition of cell viability upto 198 uM incubated for 72 hrs by MTS assay relative to control; type: functional; details: up to 198 µM; in short: as §1
[18] = Cytotoxicity against human T24/83 cells assessed as inhibition of cell viability incubated for 72 hrs by MTS assay; type: functional, cell-based; details: T24/83, 72 h; in short: as §2
SK-MES-1 [19] = assay: Cytotoxicity against human SK-MES-1 cells assessed as maximum inhibition of cell viability upto 198 uM incubated for 72 hrs by MTS assay relative to control; type: functional; details: up to 198 µM; in short: as §1
HepG2 [20] = assay: Cytotoxicity against human HepG2 cells assessed as inhibition of cell viability incubated for 72 hrs by MTS assay; type: functional, cell-based; details: HepG2, 72 h; in short: as §2
A2780 [21] = assay: Cytotoxicity against human A2780 cells assessed as inhibition of cell viability incubated for 72 hrs by MTS assay; type: functional, cell-based; details: A2780, 72 h; in short: as §2
PANC-1 [22] = assay: Cytotoxicity against human PANC-1 cells assessed as maximum inhibition of cell viability upto 198 uM incubated for 72 hrs by MTS assay relative to control; type: functional; details: up to 198 µM; in short: as §1
MIA PaCa-2 [23] = assay: Cytotoxicity against human MIA PaCa-2 cells assessed as maximum inhibition of cell viability upto 198 uM incubated for 72 hrs by MTS assay relative to control; type: functional; details: up to 198 µM; in short: as §1
PC-3 [24] = assay: Cytotoxicity against human PC-3 cells assessed as maximum inhibition of cell viability upto 198 uM incubated for 72 hrs by MTS assay relative to control; type: functional; details: up to 198 µM; in short: as §1
HepG2 [25] = assay: Cytotoxicity against human HepG2 cells assessed as maximum inhibition of cell viability upto 198 uM incubated for 72 hrs by MTS assay relative to control; type: functional; details: up to 198 µM; in short: as §1

Nc1ccn([C@@H]2O[C@H](CO)[C@@H](O)C2(F)F)c(=O)n1 [GEMCITABINE]
Imax (BXPC-3 [1]): 79% | Imax (HT-29 [2]): 64% | IC50 (COLO 205 [3]): 110 nM | IC50 (RT112/84 [4]): 1220 nM | IC50 (MIA PaCa-2 [5]): 40 nM | IC50 (OVCAR-3 [6]): 67200 nM | Imax (COLO 205 [7]): 86% | Imax (OVCAR-3 [8]): 35% | Imax (MDA-MB-231 [9]): 74% | IC50 (HT-29 [10]): 70 nM | IC50 (SK-MES-1 [11]): 1220 nM | IC50 (BXPC-3 [12]): 1810 nM | IC50 (PANC-1 [13]): 680 nM | Imax (RT112/84 [14]): 88% | IC50 (MDA-MB-231 [15]): 3700 nM | IC50 (PC-3 [16]): 460 nM | Imax (A2780 [17]): 85% | IC50 [18]: < 20 nM | Imax (SK-MES-1 [19]): 88% | IC50 (HepG2 [20]): 16700 nM | IC50 (A2780 [21]): 320 nM | Imax (PANC-1 [22]): 43% | Imax (MIA PaCa-2 [23]): 68% | Imax (PC-3 [24]): 61% | Imax (HepG2 [25]): 53%
